Test results published in ChEMBL document CHEMBL1629657, “In vitro antimicrobial activity of a new cephalosporin, ceftaroline, and determination of quality control ranges for MIC testing” (2009).

Assays:
Assay type in all cases: functional
Providencia stuartii = experiment: Antimicrobial activity against Proteus stuartii by broth microdilution method
In short: (§1)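 Clinical isolates were tested by CLSI broth microdilution in unsupplemented cation-adjusted Mueller-Hinton broth. The read-out was the MIC, reported as MIC90 (μg/ml) per species or phenotypic group. Ceftriaxone, levofloxacin and imipenem were run in parallel as comparators.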

Proteus vulgaris = experiment: Antimicrobial activity against Proteus vulgaris by broth microdilution method; in short: as §1
Serratia marcescens = experiment: Antimicrobial activity against Serratia marcescens by broth microdilution method; in short: as §1
Shigella sp. = experiment: Antimicrobial activity against Shigella spp. by broth microdilution method; in short: as §1
Salmonella sp. = experiment: Antimicrobial activity against Salmonella spp. by broth microdilution method; in short: as §1
Burkholderia cepacia = experiment: Antimicrobial activity against Burkholderia cepacia by broth microdilution method; in short: as §1
Pseudomonas aeruginosa [1] = experiment: Antimicrobial activity against Pseudomonas aeruginosa by broth microdilution method; in short: as §1
Pseudomonas aeruginosa [2] = experiment: Antimicrobial activity against multidrug resistant Pseudomonas aeruginosa by broth microdilution method
In short: (§2)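 Isolates of the stated resistance phenotype were tested by CLSI broth microdilution in unsupplemented cation-adjusted Mueller-Hinton broth. Ceftaroline was compared with ceftriaxone, levofloxacin and imipenem. Activity was expressed as MICs (MIC90 in μg/ml).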

[3] = tested on: Stenotrophomonas maltophilia; experiment: Antimicrobial activity against Stenotrophomonas maltophilia by broth microdilution method; in short: as §1
Moraxella catarrhalis = experiment: Antimicrobial activity against Moraxella catarrhalis by broth microdilution method; in short: as §1
Haemophilus influenzae [4] = experiment: Antimicrobial activity against beta-lactamase-negative Haemophilus influenzae by broth microdilution method
In short: (§3)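 CLSI broth microdilution in Haemophilus test medium (cation-adjusted Mueller-Hinton base) against clinical H. influenzae isolates of the stated phenotype. Ceftaroline was compared with ceftriaxone, levofloxacin and imipenem. Activity was expressed as MICs (MIC90 in μg/ml).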

Haemophilus influenzae [5] = experiment: Antimicrobial activity against beta-lactamase-positive Haemophilus influenzae by broth microdilution method
In short: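 H. influenzae isolates were tested by CLSI broth microdilution using Haemophilus test medium. The MIC was read and MIC90 (μg/ml) reported for the group. Ceftriaxone, levofloxacin and imipenem served as comparators.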

Haemophilus influenzae [6] = experiment: Antimicrobial activity against beta-lactamase-negative ampicillin resistant Haemophilus influenzae by broth microdilution method; in short: as §3
Staphylococcus aureus [7] = experiment: Antimicrobial activity against methicillin-resistant Staphylococcus aureus by broth microdilution method; in short: as §2
Staphylococcus aureus [8] = experiment: Antimicrobial activity against methicillin-susceptible Staphylococcus aureus by broth microdilution method; in short: as §1
Staphylococcus aureus [9] = experiment: Antimicrobial activity against vancomycin-intermediate Staphylococcus aureus by broth microdilution method; in short: as §1
Staphylococcus aureus [10] = experiment: Antimicrobial activity against vancomycin-resistant Staphylococcus aureus by broth microdilution method; in short: as §2
Staphylococcus [11] = experiment: Antimicrobial activity against methicillin-resistant coagulase-negative Staphylococcus by broth microdilution method; in short: as §2
Staphylococcus [12] = experiment: Antimicrobial activity against methicillin-susceptible coagulase-negative Staphylococcus by broth microdilution method; in short: as §1
Enterococcus faecalis [13] = experiment: Antimicrobial activity against Enterococcus faecalis by broth microdilution method; in short: as §1
Enterococcus faecalis [14] = experiment: Antimicrobial activity against vancomycin-susceptible Enterococcus faecalis by broth microdilution method; in short: as §1
Enterococcus faecium [15] = experiment: Antimicrobial activity against Enterococcus faecium by broth microdilution method; in short: as §1
Enterococcus faecium [16] = experiment: Antimicrobial activity against vancomycin-susceptible Enterococcus faecium by broth microdilution method; in short: as §1
Corynebacterium jeikeium = experiment: Antimicrobial activity against Corynebacterium jeikeium by broth microdilution method; in short: as §1
Listeria monocytogenes = experiment: Antimicrobial activity against Listeria monocytogenes by broth microdilution method; in short: as §1
Streptococcus agalactiae = experiment: Antimicrobial activity against Streptococcus agalactiae by broth microdilution method
In short: (§4)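 Streptococcal isolates were tested by CLSI broth microdilution in cation-adjusted Mueller-Hinton broth supplemented with 3% lysed horse blood. The read-out was the MIC, with MIC90 (μg/ml) reported per group. Ceftriaxone, levofloxacin and imipenem served as comparators.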

Streptococcus pneumoniae [17] = experiment: Antimicrobial activity against levofloxacin-resistant Streptococcus pneumoniae by broth microdilution method
In short: (§5)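 CLSI broth microdilution in cation-adjusted Mueller-Hinton broth with 3% lysed horse blood, against streptococcal clinical isolates of the stated phenotype. Ceftaroline was compared with ceftriaxone, levofloxacin and imipenem. Activity was expressed as MICs (MIC90 in μg/ml).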

Streptococcus pneumoniae [18] = experiment: Antimicrobial activity against penicillin-resistant Streptococcus pneumoniae by broth microdilution method; in short: as §5
Streptococcus pneumoniae [19] = experiment: Antimicrobial activity against penicillin-intermediate Streptococcus pneumoniae by broth microdilution method; in short: as §5
Streptococcus pneumoniae [20] = experiment: Antimicrobial activity against penicillin-susceptible Streptococcus pneumoniae by broth microdilution method; in short: as §4
Streptococcus pyogenes [21] = experiment: Antimicrobial activity against macrolide-resistant Streptococcus pyogenes by broth microdilution method; in short: as §5
Streptococcus pyogenes [22] = experiment: Antimicrobial activity against macrolide-susceptible Streptococcus pyogenes by broth microdilution method; in short: as §5
Streptococcus viridans = experiment: Antimicrobial activity against Streptococcus viridans group clinical isolate by broth microdilution method; in short: as §4
Klebsiella aerogenes = experiment: Antimicrobial activity against ESBL-negative Enterobacter aerogenes by broth microdilution method; in short: as §1
Enterobacter cloacae = experiment: Antimicrobial activity against ESBL-negative Enterobacter cloacae by broth microdilution method; in short: as §1
Escherichia coli [23] = experiment: Antimicrobial activity against ESBL-negative Escherichia coli by broth microdilution method; in short: as §1
Escherichia coli [24] = experiment: Antimicrobial activity against ESBL-positive Escherichia coli by broth microdilution method; in short: as §1
Klebsiella pneumoniae [25] = experiment: Antimicrobial activity against ESBL-negative Klebsiella pneumoniae by broth microdilution method; in short: as §1
Klebsiella pneumoniae [26] = experiment: Antimicrobial activity against ESBL-positive Klebsiella pneumoniae by broth microdilution method; in short: as §1
Morganella morganii = experiment: Antimicrobial activity against Morganella morganii by broth microdilution method; in short: as §1
Proteus mirabilis = experiment: Antimicrobial activity against Proteus mirabilis by broth microdilution method; in short: as §1
Providencia rettgeri = experiment: Antimicrobial activity against Proteus rettgeri by broth microdilution method; in short: as §1

CO/N=C(\C(=O)N[C@@H]1C(=O)N2C(C(=O)O)=C(CSc3nc(=O)c(O)nn3C)CS[C@H]12)c1csc(N)n1 [CEFTRIAXONE]
0.03 µg/mL: MIC (Shigella sp.) | MIC50 (Shigella sp.) | MIC50 (Streptococcus pneumoniae [20]) | MIC90 (Streptococcus pyogenes [21]) | MIC90 (Streptococcus pyogenes [22])
0.5 µg/mL: MIC50 (Moraxella catarrhalis) | MIC90 (Streptococcus pneumoniae [19]) | MIC90 (Enterobacter cloacae) | MIC50 (Morganella morganii)
0.25 µg/mL: MIC90 (Providencia stuartii) | MIC50 (Serratia marcescens) | MIC50 (Streptococcus pneumoniae [17]) | MIC50 (Streptococcus pneumoniae [19]) | MIC50 (Enterobacter cloacae) | MIC90 (Escherichia coli [23]) | MIC90 (Providencia rettgeri)
32 µg/mL: MIC50 (Staphylococcus aureus [7]) | MIC50 (Klebsiella pneumoniae [26]) | MIC90 (Morganella morganii)
> 32 µg/mL: MIC90 (Proteus vulgaris) | MIC90 (Salmonella sp.) | MIC50 (Burkholderia cepacia) | MIC90 (Burkholderia cepacia) | MIC50 (Pseudomonas aeruginosa [1]) | MIC90 (Pseudomonas aeruginosa [1]) | MIC50 [3] | MIC90 [3] | MIC50 (Staphylococcus aureus [9]) | MIC90 (Staphylococcus aureus [9]) | MIC (Staphylococcus aureus [10]) | MIC90 (Staphylococcus [11]) | MIC50 (Enterococcus faecalis [13]) | MIC90 (Enterococcus faecalis [13]) | MIC (Enterococcus faecalis [14]) | MIC50 (Enterococcus faecalis [14]) | MIC90 (Enterococcus faecalis [14]) | MIC (Enterococcus faecium [15]) | MIC50 (Enterococcus faecium [15]) | MIC90 (Enterococcus faecium [15]) | MIC50 (Enterococcus faecium [16]) | MIC90 (Enterococcus faecium [16]) | MIC50 (Corynebacterium jeikeium) | MIC90 (Corynebacterium jeikeium) | MIC50 (Listeria monocytogenes) | MIC90 (Listeria monocytogenes) | MIC90 (Klebsiella aerogenes) | MIC50 (Escherichia coli [24]) | MIC90 (Escherichia coli [24]) | MIC90 (Klebsiella pneumoniae [26])
2 µg/mL: MIC90 (Serratia marcescens) | MIC50 (Staphylococcus [12]) | MIC90 (Streptococcus pneumoniae [17]) | MIC50 (Streptococcus pneumoniae [18])
16 µg/mL: MIC (Pseudomonas aeruginosa [2]) | MIC50 (Staphylococcus [11])
0.015 µg/mL: MIC (Haemophilus influenzae [4]) | MIC50 (Haemophilus influenzae [4]) | MIC90 (Haemophilus influenzae [4]) | MIC (Haemophilus influenzae [5]) | MIC50 (Haemophilus influenzae [5]) | MIC90 (Haemophilus influenzae [5]) | MIC (Streptococcus pyogenes [21]) | MIC50 (Streptococcus pyogenes [21]) | MIC (Streptococcus pyogenes [22]) | MIC50 (Streptococcus pyogenes [22]) | MIC (Proteus mirabilis) | MIC50 (Proteus mirabilis) | MIC90 (Proteus mirabilis)
0.06 µg/mL: MIC50 (Providencia stuartii) | MIC90 (Shigella sp.) | MIC50 (Salmonella sp.) | MIC (Streptococcus agalactiae) | MIC50 (Streptococcus agalactiae) | MIC90 (Streptococcus pneumoniae [20]) | MIC50 (Escherichia coli [23]) | MIC50 (Klebsiella pneumoniae [25]) | MIC50 (Providencia rettgeri)
4 µg/mL: MIC50 (Staphylococcus aureus [8]) | MIC90 (Staphylococcus aureus [8])
1 µg/mL: MIC50 (Proteus vulgaris) | MIC90 (Moraxella catarrhalis) | MIC90 (Streptococcus viridans)
8 µg/mL: MIC90 (Staphylococcus [12]) | MIC90 (Streptococcus pneumoniae [18])
0.12 µg/mL: MIC50 (Haemophilus influenzae [6]) | MIC90 (Haemophilus influenzae [6]) | MIC90 (Streptococcus agalactiae) | MIC50 (Streptococcus viridans) | MIC50 (Klebsiella aerogenes) | MIC90 (Klebsiella pneumoniae [25])

C[C@H]1COc2c(N3CCN(C)CC3)c(F)cc3c(=O)c(C(=O)O)cn1c23.C[C@H]1COc2c(N3CCN(C)CC3)c(F)cc3c(=O)c(C(=O)O)cn1c23.O [LEVOFLOXACIN]
0.12 µg/mL: MIC50 (Providencia stuartii) | MIC50 (Serratia marcescens) | MIC50 (Providencia rettgeri)
16 µg/mL: MIC90 [3] | MIC50 (Staphylococcus aureus [9]) | MIC (Staphylococcus aureus [10]) | MIC90 (Staphylococcus [12]) | MIC50 (Streptococcus pneumoniae [17])
0.06 µg/mL: MIC90 (Proteus vulgaris) | MIC90 (Shigella sp.) | MIC90 (Salmonella sp.) | MIC90 (Haemophilus influenzae [6]) | MIC50 (Klebsiella aerogenes) | MIC90 (Enterobacter cloacae) | MIC50 (Klebsiella pneumoniae [25]) | MIC50 (Morganella morganii)
> 32 µg/mL: MIC90 (Providencia stuartii) | MIC90 (Pseudomonas aeruginosa [1]) | MIC90 (Staphylococcus aureus [7]) | MIC90 (Staphylococcus [11]) | MIC90 (Enterococcus faecalis [14]) | MIC50 (Enterococcus faecium [15]) | MIC90 (Enterococcus faecium [15]) | MIC90 (Enterococcus faecium [16]) | MIC50 (Corynebacterium jeikeium) | MIC90 (Corynebacterium jeikeium) | MIC90 (Streptococcus pneumoniae [17]) | MIC90 (Providencia rettgeri)
0.03 µg/mL: MIC50 (Proteus vulgaris) | MIC50 (Shigella sp.) | MIC (Salmonella sp.) | MIC50 (Salmonella sp.) | MIC50 (Moraxella catarrhalis) | MIC90 (Moraxella catarrhalis) | MIC50 (Haemophilus influenzae [4]) | MIC90 (Haemophilus influenzae [4]) | MIC50 (Haemophilus influenzae [5]) | MIC90 (Haemophilus influenzae [5]) | MIC50 (Haemophilus influenzae [6]) | MIC50 (Enterobacter cloacae) | MIC50 (Escherichia coli [23]) | MIC (Proteus mirabilis) | MIC50 (Proteus mirabilis)
32 µg/mL: MIC90 (Burkholderia cepacia) | MIC50 (Pseudomonas aeruginosa [2]) | MIC90 (Staphylococcus aureus [9]) | MIC90 (Enterococcus faecalis [13]) | MIC90 (Escherichia coli [24])
2 µg/mL: MIC50 (Pseudomonas aeruginosa [1]) | MIC50 (Enterococcus faecium [16]) | MIC90 (Streptococcus pneumoniae [20]) | MIC90 (Streptococcus pyogenes [22]) | MIC90 (Streptococcus viridans)
0.25 µg/mL: MIC90 (Serratia marcescens) | MIC50 (Staphylococcus aureus [8]) | MIC50 (Staphylococcus [12]) | MIC90 (Escherichia coli [23]) | MIC50 (Escherichia coli [24]) | MIC90 (Proteus mirabilis)
0.5 µg/mL: MIC (Streptococcus pyogenes [21]) | MIC50 (Streptococcus pyogenes [21]) | MIC90 (Streptococcus pyogenes [21]) | MIC50 (Streptococcus pyogenes [22]) | MIC90 (Klebsiella aerogenes) | MIC90 (Klebsiella pneumoniae [25]) | MIC50 (Klebsiella pneumoniae [26])
1 µg/mL: MIC50 (Burkholderia cepacia) | MIC50 [3] | MIC50 (Enterococcus faecalis [13]) | MIC (Enterococcus faecalis [14]) | MIC50 (Enterococcus faecalis [14]) | MIC (Listeria monocytogenes) | MIC50 (Listeria monocytogenes) | MIC90 (Listeria monocytogenes) | MIC50 (Streptococcus agalactiae) | MIC90 (Streptococcus agalactiae) | MIC50 (Streptococcus pneumoniae [18]) | MIC90 (Streptococcus pneumoniae [18]) | MIC50 (Streptococcus pneumoniae [19]) | MIC90 (Streptococcus pneumoniae [19]) | MIC50 (Streptococcus pneumoniae [20]) | MIC50 (Streptococcus viridans)
8 µg/mL: MIC50 (Staphylococcus aureus [7]) | MIC90 (Staphylococcus aureus [8]) | MIC50 (Staphylococcus [11]) | MIC90 (Klebsiella pneumoniae [26]) | MIC90 (Morganella morganii)
